Test results from ChEMBL document CHEMBL1177781, “Synthesis and SAR of potent inhibitors of the Hepatitis C virus NS3/4A protease: exploration of P2 quinazoline substituents” (Bioorg Med Chem Lett, 2010).

Legend:
Hepatitis C virus = test: Antiviral activity against HCV1b infected in human Huh7 cells assessed as inhibition viral subgenomic replication; assay type: functional, organism-based, Hepacivirus hominis; details: genotype 1b, Huh-7
How it was run: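 Cell-based EC50 was measured in Huh7 cells carrying the subgenomic bicistronic HCV replicon clone ET, with a luciferase read-out.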

Liver microsomes = test: Intrinsic clearance in human liver microsomes; assay type: ADME, Microsome
How it was run: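 Metabolic stability in human liver microsomes was expressed as intrinsic clearance (Cl_int, µL/min/mg).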

[1] = Inhibition of HCV 1a NS3/4A protease; design: species or system Hepatitis C virus subtype 1a
How it was run: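 Enzyme inhibition was determined as Ki against recombinant full-length NS3 enzyme, following a literature procedure, in an external laboratory.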

[2] = Apparent permeability across human Caco-2 cells; assay type: ADME, cell-based
[3] = Oral bioavailability in Sprague-Dawley rat at 10 mg/kg; assay type: ADME, organism-based; details: in vivo
How it was run: (§1)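 Male Sprague–Dawley rats (n = 2 per route) received a single intravenous dose (2 mg base-equiv/kg) or an oral dose. Mean plasma levels were followed to derive Cl, Vdss, AUC, Cmax, Tmax, T1/2 and F. Liver-to-plasma ratio was determined at 6 h.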

[4] = Half life in Sprague-Dawley rat at 10 mg/kg, po; assay type: ADME, organism-based; design: dose 10 mg/kg, route oral; details: in vivo; how it was run: as §1
[5] = AUC in Sprague-Dawley rat at 10 mg/kg, po; assay type: ADME, organism-based; design: dose 10 mg/kg, route oral; details: plasma; how it was run: as §1
[6] = (§2) Clearance in Sprague-Dawley rat at 2 mg/kg, iv; assay type: ADME, organism-based; design: dose 2 mg/kg, route intravenous; details: Sprague-Dawley, in vivo; how it was run: as §1
[7] = Cmax in Sprague-Dawley rat at 10 mg/kg, po; assay type: ADME, organism-based; design: dose 10 mg/kg, route oral; details: in vivo; how it was run: as §1
[8] = Tmax in Sprague-Dawley rat at 10 mg/kg, po; assay type: ADME, organism-based; design: dose 10 mg/kg, route oral; details: in vivo; how it was run: as §1
Rattus norvegicus [9] = test: AUC in Sprague-Dawley rat at 2 mg/kg, iv; assay type: ADME, organism-based, Plasma; design: dose 2 mg/kg, route intravenous; details: in vivo; how it was run: as §1
[10] = Ratio of drug level in liver to plasma in Sprague-Dawley rat at 10 mg/kg, po after 6 hrs; assay type: ADME, organism-based; design: dose 10 mg/kg, route oral; how it was run: as §1
Rattus norvegicus [11] = test: as §2; assay type: ADME, organism-based; design: dose 2 mg/kg, route intravenous; details: in vivo; how it was run: as §1
[12] = Ratio of drug level in liver to plasma in Sprague-Dawley rat at 2 mg/kg, iv after 6 hrs; assay type: ADME, organism-based; design: dose 2 mg/kg, route intravenous; how it was run: as §1

CN1CCCC/C=C\[C@@H]2C[C@@]2(C(=O)NS(=O)(=O)C2CC2)NC(=O)[C@@H]2C[C@@H](Oc3nc(-c4ccccc4)nc4ccccc34)C[C@H]2C1=O
EC50 (Hepatitis C virus): 52 nM | CL (Liver microsomes): 58 µL/min | Ki [1]: 0.4 nM | Papp [2]: 21 ×10⁻⁶ cm/s

CN1CCCC/C=C\[C@@H]2C[C@@]2(C(=O)NS(=O)(=O)C2CC2)NC(=O)[C@@H]2C[C@@H](Oc3nc(N4CCOCC4)nc4ccccc34)C[C@H]2C1=O
EC50 (Hepatitis C virus): 390 nM | Ki [1]: 6.2 nM

CN1CCN(c2nc(O[C@@H]3C[C@H]4C(=O)N[C@]5(C(=O)NS(=O)(=O)C6CC6)C[C@H]5/C=C\CCCCN(C)C(=O)[C@@H]4C3)c3ccccc3n2)CC1
EC50 (Hepatitis C virus): 830 nM | Ki [1]: 1.2 nM

CC(C)c1csc(-c2nc(O[C@@H]3C[C@H]4C(=O)N[C@]5(C(=O)NS(=O)(=O)C6CC6)C[C@H]5/C=C\CCCCN(C)C(=O)[C@@H]4C3)c3ccccc3n2)n1
EC50 (Hepatitis C virus): 120 nM | Ki [1]: 0.8 nM

COc1ccc2c(O[C@@H]3C[C@H]4C(=O)N[C@]5(C(=O)NS(=O)(=O)C6CC6)C[C@H]5/C=C\CCCCN(C)C(=O)[C@@H]4C3)nc(-c3ccccc3)nc2c1
EC50 (Hepatitis C virus): 14 nM | CL (Liver microsomes): 88 µL/min | Ki [1]: 0.4 nM | Papp [2]: 13 ×10⁻⁶ cm/s

COc1ccc2c(O[C@@H]3C[C@H]4C(=O)N[C@]5(C(=O)NS(=O)(=O)C6CC6)C[C@H]5/C=C\CCCCN(C)C(=O)[C@@H]4C3)nc(-c3nc(C(C)C)cs3)nc2c1
EC50 (Hepatitis C virus): 58 nM | CL (Liver microsomes): 76 µL/min | Ki [1]: 1.2 nM

COc1ccc2c(O[C@@H]3C[C@H]4C(=O)N[C@]5(C(=O)NS(=O)(=O)C6CC6)C[C@H]5/C=C\CCCCN(C)C(=O)[C@@H]4C3)nc(-c3ccc(F)cc3)nc2c1
EC50 (Hepatitis C virus): 11 nM | CL (Liver microsomes): 32 µL/min | Ki [1]: 0.2 nM | Papp [2]: 20 ×10⁻⁶ cm/s

COc1ccc2c(O[C@@H]3C[C@H]4C(=O)N[C@]5(C(=O)NS(=O)(=O)C6CC6)C[C@H]5/C=C\CCCCN(C)C(=O)[C@@H]4C3)nc(-c3ccccc3)nc2c1C
bioavailability [3]: 40% | EC50 (Hepatitis C virus): 5 nM | CL (Liver microsomes): < 6 µL/min | half-life [4]: 3.8 h | Ki [1]: 0.1 nM | Papp [2]: 13 ×10⁻⁶ cm/s | AUC [5]: 3.3 µM·h | clearance [6]: 16.7 mL/min/kg | Cmax [7]: 660 nM | Tmax [8]: 2 h

COc1ccc(-c2nc(O[C@@H]3C[C@H]4C(=O)N[C@]5(C(=O)NS(=O)(=O)C6CC6)C[C@H]5/C=C\CCCCN(C)C(=O)[C@@H]4C3)c3ccc(OC)c(C)c3n2)cc1
EC50 (Hepatitis C virus): 8 nM | CL (Liver microsomes): 11 µL/min | Ki [1]: 0.6 nM | Papp [2]: 9 ×10⁻⁶ cm/s

COc1ccc2c(O[C@@H]3C[C@H]4C(=O)N[C@]5(C(=O)NS(=O)(=O)C6CC6)C[C@H]5/C=C\CCCCN(C)C(=O)[C@@H]4C3)ncnc2c1C
EC50 (Hepatitis C virus): > 1000 nM | Ki [1]: > 1000 nM

COc1ccc2c(O[C@@H]3C[C@H]4C(=O)N[C@]5(C(=O)NS(=O)(=O)C6CC6)C[C@H]5/C=C\CCCCN(C)C(=O)N4C3)nc(-c3ccccc3)nc2c1C
bioavailability [3]: 73% | AUC (Rattus norvegicus [9]): 8.4 µM·h | EC50 (Hepatitis C virus): 11 nM | Kp at 6 h [10]: 32 | CL (Liver microsomes): 17 µL/min | Ki [1]: 0.2 nM | Papp [2]: 26 ×10⁻⁶ cm/s | AUC [5]: 15 µM·h | CL (Rattus norvegicus [11]): 11.5 mL/min/kg | Cmax [7]: 3400 nM | Tmax [8]: 5 h | Kp at 6 h [12]: 38

COc1ccc2c(O[C@@H]3C[C@H]4C(=O)N[C@]5(C(=O)NS(=O)(=O)C6CC6)C[C@H]5/C=C\CCCCN(C)C(=O)N4C3)nc(-c3ccc(F)cc3)nc2c1C
EC50 (Hepatitis C virus): 16 nM | Kp at 6 h [10]: 42 | CL (Liver microsomes): < 6 µL/min | Ki [1]: 0.3 nM | Papp [2]: 32 ×10⁻⁶ cm/s | AUC [5]: 11 µM·h | clearance [6]: 9.33 mL/min/kg | Cmax [7]: 2600 nM | Tmax [8]: 5 h

COc1ccc(-c2nc(O[C@@H]3C[C@H]4C(=O)N[C@]5(C(=O)NS(=O)(=O)C6CC6)C[C@H]5/C=C\CCCCN(C)C(=O)N4C3)c3ccc(OC)c(C)c3n2)cc1
EC50 (Hepatitis C virus): 3 nM | CL (Liver microsomes): 8 µL/min | Ki [1]: 0.6 nM | Papp [2]: 33 ×10⁻⁶ cm/s

COc1ccc2c(O[C@@H]3C[C@H]4C(=O)N[C@]5(C(=O)NS(=O)(=O)C6CC6)C[C@H]5/C=C\CCCCN(C)C(=O)N4C3)nc(-c3cccc(C)n3)nc2c1C
EC50 (Hepatitis C virus): 130 nM | Ki [1]: 0.9 nM

COc1ccc2c(O[C@@H]3C[C@H]4C(=O)N[C@]5(C(=O)NS(=O)(=O)C6CC6)C[C@H]5/C=C\CCCCN(C)C(=O)N4C3)nc(-c3cccnc3)nc2c1C
EC50 (Hepatitis C virus): 13 nM | Ki [1]: 2.8 nM

COc1ccc2c(O[C@@H]3C[C@H]4C(=O)N[C@]5(C(=O)NS(=O)(=O)C6CC6)C[C@H]5/C=C\CCCCN(C)C(=O)N4C3)nc(-c3ccncc3)nc2c1C
EC50 (Hepatitis C virus): 7 nM | CL (Liver microsomes): 14 µL/min | Ki [1]: 0.2 nM | Papp [2]: 0.4 ×10⁻⁶ cm/s

COc1ccc2c(O[C@@H]3C[C@H]4C(=O)N[C@]5(C(=O)NS(=O)(=O)C6CC6)C[C@H]5/C=C\CCCCCNC(=O)N4C3)nc(-c3ccccc3)nc2c1C
EC50 (Hepatitis C virus): 23 nM | CL (Liver microsomes): 26 µL/min | Ki [1]: 0.3 nM | Papp [2]: 38 ×10⁻⁶ cm/s

COc1ccc2c(O[C@@H]3C[C@H]4C(=O)N[C@]5(C(=O)NS(=O)(=O)C6CC6)C[C@H]5/C=C\CCCCCNC(=O)N4C3)nc(-c3ccc(F)cc3)nc2c1C
bioavailability [3]: 38% | EC50 (Hepatitis C virus): 16 nM | Kp at 6 h [10]: 100 | CL (Liver microsomes): 20 µL/min | Ki [1]: 0.2 nM | Papp [2]: 32 ×10⁻⁶ cm/s | AUC [5]: 1.7 µM·h | clearance [6]: 26.7 mL/min/kg | Cmax [7]: 390 nM | Tmax [8]: 2 h | Kp at 6 h [12]: 2.5
